Assay outcomes as filed in PubChem BioAssay.
NPY Y1 blocker: antagonists of human neuropeptide Y receptor Y1. P25929. 200,000 tested, 1% active. inhibition, % at 3.6 µM. HEK293-CNG Y1 cells, membrane potential fluorescence; NPY at EC95, then isoproterenol;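 active means inhibition above the campaign mean inhibition of all tested compounds plus 3 SD, cut at about 20% in these data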
Target sequence (P25929 whole entry, looked up): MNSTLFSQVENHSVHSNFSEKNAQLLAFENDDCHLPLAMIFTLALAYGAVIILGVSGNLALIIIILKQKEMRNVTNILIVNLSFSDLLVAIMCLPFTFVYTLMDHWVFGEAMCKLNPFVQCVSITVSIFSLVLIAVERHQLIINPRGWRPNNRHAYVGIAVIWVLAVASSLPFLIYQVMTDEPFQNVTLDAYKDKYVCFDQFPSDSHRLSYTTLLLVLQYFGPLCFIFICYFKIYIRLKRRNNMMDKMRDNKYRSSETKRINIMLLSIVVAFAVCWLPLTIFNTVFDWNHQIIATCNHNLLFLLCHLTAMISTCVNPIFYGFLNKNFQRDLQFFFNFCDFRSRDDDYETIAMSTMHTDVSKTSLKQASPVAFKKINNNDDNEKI
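Assay system: HEK293 cells with Y1 receptor plus CNG channel | Probe or stimulus: NPY (25 nM), isoproterenol (1 µM), Ro 20-1724 (25 µM) | Timing: Compound incubation 1 h at room temperature, readout 45 min post-stimulation | Measured by: Membrane-potential fluorescent dye readout | Benchmarks: High control isoproterenol alone, low control NPY with isoproterenol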
NPY-Y2 PAM-ag: human NPY-Y2 potentiation or agonism, primary screen; P49146; cells expressing NPY-Y2, potentiator/agonist read-out; activation, % at 3.6 µM; 220,000 tested, 0.45% active; in the data active means activation above about 27%;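 further: cells stimulated with NPY near EC25 plus isoproterenol at EC100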
NPY Y2 blocker: NPY-Y2 (human) receptor antagonism; P49146; NPY-Y2 expressing cells, antagonist mode; inhibition, % at 2.7 µM; 140,000 tested, 0.99% active; AID 793; in the data active means inhibition above about 17%
Insulin prom up: MIN6 insulin promoter up-regulation | MIN6 insulin promoter-GFP reporter, high-content imaging; active compounds read high | z-score at 5 µM | 190,000 tested, 0.3% active;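 active means z-score above 3 at 5 µM with at least 500 cells counted in the well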
Insulin prom inh: TRM-6 insulin promoter activity inhibition; TRM-6 cells, insulin promoter-eGFP reporter, imaging; reporter expression induced with tamoxifen; inhibition, % at 2 µM; 130,000 tested, 0.9% active; AID 1273;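 active means inhibition above the mean plus 3 SD, with well images judged a real hit on visual review, cut at about 60% in these data, passing the limit was not always enough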
NPY1 pot ag: human NPY-Y1 potentiation or agonism, primary screen | NPY-Y1 expressing cells, potentiator/agonist activation | AID 1304 | 220,000 tested, 0.37% active | P25929 | activation, % at 3.6 µM; in the data active means activation above about 33%, passing the limit was not always enough;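 further: cells stimulated with NPY at EC10 then isoproterenol at EC100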
NPY-Y1 pot conf: human NPY-Y1 potentiation or agonism, confirmation; shares compounds with NPY1 pot ag; cell-based NPY-Y1 potentiator/agonist assay; activation, % at 3.6 µM; 280 tested, 20% active; in the data active means activation above about 45%;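 further: cells challenged with NPY at its EC10 plus isoproterenol stimulus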
NPY-Y2 counter: NPY-Y2 potentiation or agonism as NPY-Y1 counter-screen; activation, % at 3.6 µM; AID 1649; HEK293-CNG cells, membrane-potential fluorescence (FLIPR), 1536-well; 280 tested, 20% active; shares compounds with NPY1 pot ag; in the data active means activation above about 33%
NPY-Y1 ag: human NPY-Y1 agonism as potentiator counter-screen; 280 tested, 50% active; AID 1697; activation, % at 3.6 µM; HEK293 Y1-CNGC, membrane potential fluorescence, agonist mode; shares compounds with NPY1 pot ag;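 active means percent activation above the mean of DMSO-only control wells plus 3 SD of those wells, cut at about 18% in these data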;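 further: cells challenged with isoproterenol plus Ro 20-1724 with no NPY in test wells; Y1 agonism lowers isoproterenol-driven cAMP and reduces probe fluorescence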
NPY-Y2 ag: counter-screen for NPY-Y1 potentiators or agonists: agonists of NPY-Y2; shares compounds with NPY1 pot ag; HEK293 Y2-CNGC, membrane potential fluorescence, agonist mode; 280 tested, 67% active; AID 1698; activation, % at 3.6 µM;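 active means activation above the solvent-only control wells' mean plus 3 SD, cut at about 11% in these data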;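 further: agonism lowers cAMP so well fluorescence drops in active wells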
CNGC inh 2: blocks cyclic nucleotide gated channel in NPY-Y1 counter-screen | shares compounds with NPY1 pot ag | HEK293-CNG parental, isoproterenol cAMP, membrane potential fluorescence | inhibition, % at 3.6 µM | 280 tested, 42% active | AID 1704;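 active means inhibition above the mean of stimulated solvent-only control wells plus 3 SD, cut at about 22% in these data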
Numbers stand for hits; i = inactive; nt = not tested or not shown. The list is not random: actives were taken first. Their share in the collection is about 2.5%.

SMILES	NPY Y1 blocker	NPY-Y2 PAM-ag	NPY Y2 blocker	Insulin prom up	Insulin prom inh	NPY1 pot ag	NPY-Y1 pot conf	NPY-Y2 counter	NPY-Y1 ag	NPY-Y2 ag	CNGC inh 2
COc1ccc(N=C2O/C(=C/c3sc(=S)n(CC4CCCO4)c3O)N=C2C#N)cc1 (configuration not stated)	nt	i	nt	i	nt	53	i	45	22	48	i
CCCCC(CC)CNC(=O)C1CCCN(S(=O)(=O)c2cnc[nH]2)C1 (configuration not stated)	i	i	i	i	nt	i	nt	nt	nt	nt	nt
Cc1ccc(C2CC(C(F)(F)F)n3nc(C(=O)NCc4ccco4)cc3N2)cc1 (configuration not stated)	i	i	i	i	nt	i	nt	nt	nt	nt	nt
CNCC(O)COc1cccc(OC)c1 (configuration not stated)	i	i	nt	i	i	56	i	i	i	18	i
CCOC(=O)CSc1nnc(-c2ccccc2OC)o1	i	i	i	i	i	i	nt	nt	nt	nt	nt
COc1cc2c(cc1OC)CN(CC(=O)Nc1ccc(C#N)cc1)CC2	i	i	i	i	i	i	nt	nt	nt	nt	nt
Cc1cc(C=O)c2c(c1)C=CC1(Oc3ccccc3C(=O)N1C)O2 (configuration not stated)	i	i	i	nt	i	i	nt	nt	nt	nt	nt
COc1cc2c(cc1NC(=O)CN1C(=O)NC3(CCc4ccccc43)C1=O)oc1ccccc12 (configuration not stated)	i	i	i	i	i	35	62	39	37	44	45
O=C(COc1ccc(Cl)cc1Cl)NCCSc1ccc(Cl)cc1	i	i	i	i	i	91	i	i	i	i	i
O=C(COC(=O)c1ccc(NS(=O)(=O)c2cccs2)cc1O)Nc1nc2ccccc2s1	i	i	nt	i	nt	43	i	i	38	25	22
CSc1nnc(NC(=O)c2cc3ccccc3oc2=O)s1	i	i	i	i	nt	i	nt	nt	nt	nt	nt
CCOC(=O)C1=C(CC)Nc2ccccc2N/C1=N\S(=O)(=O)c1cc(Br)ccc1Br	i	i	nt	i	i	33	i	i	i	i	i
CC(C)Cn1c(=O)c2c(nc3n2CCCN3CCc2ccccc2)n(C)c1=O	i	i	i	i	i	i	nt	nt	nt	nt	nt
COC(=O)c1ccc(/C=N/Nc2nc(N3CCCCC3)nc(N3CCCCC3)n2)cc1	i	i	nt	i	i	72	i	i	i	i	i
CCCn1c(SCC(=O)Nc2cc(S(=O)(=O)N(C)C)ccc2OC)n[nH]c1=O	i	i	nt	i	nt	i	nt	nt	nt	nt	nt
COCc1cc(C)nc(SCC[N+](C)(C)CC(=O)Nc2cccc(C(F)(F)F)c2)c1C#N	i	i	nt	i	i	54	i	i	i	i	i
COCCCNC(=S)Nc1cccc2ncccc12	i	i	nt	i	nt	i	nt	nt	nt	nt	nt
COC(=O)COc1ccc(S(=O)(=O)NCCC2=CCCCC2)cc1Cl	i	i	i	i	i	56	57	i	52	39	49
N#C/C(=N\Nc1ccc([N+](=O)[O-])cc1)C(=N)N1CCOCC1	nt	i	nt	i	nt	i	nt	nt	nt	nt	nt
COc1ccccc1-n1c(C)nnc1SCC(N)=O	i	i	i	i	i	43	i	i	i	i	i
Cc1ccc2nc3c(cc(C#N)c(=N)n3Cc3cccnc3)c(=O)n2c1	i	i	nt	nt	i	i	nt	nt	nt	nt	nt
Cc1noc(C)c1C(=O)N1CC(C)OC(C)C1 (configuration not stated)	i	i	i	i	i	i	nt	nt	nt	nt	nt
Cn1c(=O)[nH]c(=O)c2c1nc(N1CCCCC1)n2CCSc1nc2ccccc2o1	i	i	i	i	nt	40	i	i	i	i	i
O=C(CC1NCCc2ccccc21)Nc1ccc(Cl)cc1 (configuration not stated)	i	i	nt	i	nt	56	i	i	i	i	i
O=C(CCSc1nnc(-c2ccncc2)o1)Nc1cccc2ccccc12	i	i	i	nt	i	i	nt	nt	nt	nt	nt
SMILES	NPY Y1 blocker	NPY-Y2 PAM-ag	NPY Y2 blocker	Insulin prom up	Insulin prom inh	NPY1 pot ag	NPY-Y1 pot conf	NPY-Y2 counter	NPY-Y1 ag	NPY-Y2 ag	CNGC inh 2
O=C(c1cc(C2CC2)on1)N1CCN(C(c2ccccc2)c2ccccc2)CC1	i	i	i	i	nt	i	nt	nt	nt	nt	nt
O=C(c1cc(-c2cccc(O)c2)on1)N1CCN(C(c2ccccc2)c2ccccc2)CC1	i	i	i	i	i	32	i	i	18	16	i
O=C(CCc1nnc(C2CCCCC2)o1)NCCCOc1cccnc1	i	i	nt	i	nt	i	nt	nt	nt	nt	nt
CCOc1cc(CNCC(C)C)c(Cl)cc1OCC(=O)Nc1ccccc1	i	i	nt	i	nt	i	nt	nt	nt	nt	nt
Cc1[nH]c2ccccc2c1N=Nc1ccc(F)cc1	i	i	nt	i	i	39	i	i	33	30	26
NN/C(=C\[N+](=O)[O-])Nc1ccc(Cl)cc1	i	i	nt	i	nt	i	nt	nt	nt	nt	nt
CCNC(=O)c1cc(Br)ccc1Cl	i	i	i	i	i	51	i	i	i	i	i
C=CCNCCOc1ccc(C)cc1[N+](=O)[O-]	i	i	nt	nt	nt	39	i	i	i	i	i
CC(C)(C)NC(=O)C(c1ccc(O)cc1)N(C(=O)Cn1nnc(-c2ccc(F)cc2)n1)c1ccccc1F (configuration not stated)	i	i	nt	i	nt	52	i	i	19	16	i
O=C(CCC1CCCN(c2ncccn2)C1)NCc1ccc(F)c(F)c1 (configuration not stated)	i	i	nt	i	nt	i	nt	nt	nt	nt	nt
Cc1c(C(N)=O)sc2ncn(CC(=O)NCCc3ccccc3)c(=O)c12	i	i	nt	i	nt	i	nt	nt	nt	nt	nt
COCCCNc1nc2c(c(=O)[nH]c(=O)n2C)n1CC(O)COc1ccccc1 (configuration not stated)	i	i	i	i	i	96	i	i	i	12	i
O=C1CCC(C(=O)N(Cc2cccs2)C2(C(=O)NC3CCCCC3)CCCCC2)N1 (configuration not stated)	i	i	nt	i	i	i	nt	nt	nt	nt	nt
Cc1cc(C(=O)COC(=O)c2ccccc2O)c(C)n1Cc1cccs1	i	i	i	i	i	i	nt	nt	nt	nt	nt
COc1ccccc1NS(=O)(=O)c1cc(N/C(=N\S(=O)(=O)c2ccccc2)c2ccc(F)cc2)ccc1Cl	i	i	i	i	i	43	i	i	25	24	43
Cc1ccc(N(CN2CCCC2=O)C(=O)c2ccccc2)cc1	i	i	nt	i	nt	i	nt	nt	nt	nt	nt
CCN(CC)S(=O)(=O)c1ccc(C(=O)NCCc2ccccn2)cc1	i	i	nt	i	i	i	nt	nt	nt	nt	nt
